Series [1] in a line: Half life in pH 6.8 phosphate buffer at 5 mM by HPLC analysis. It is filed as physicochemical. In short, it runs like this:
(§1)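 Compound at 5 mM in 0.1 M HCl, pH 4.5 acetate buffer, pH 5.8/6.8/7.2 phosphate buffers, SGF (pH 1.2) and SIF (pH 6.8), prepared per Chinese Pharmacopoeia. Samples taken at 0-20 h and analyzed by HPLC-UV. k = 2.303×slope of log C versus time; t1/2 = 0.693/k.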

The nature of series [2]: Apparent permeability across human Caco2 cells at 0.5 mM measured after 5 to 60 mins by UPLC-MS/MS analysis. It is filed as ADME, cell-based. Conditions: caco-2, 500 µM. In short, it runs like this:
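Caco-2 cells grown on 0.4 µm transwell inserts; monolayers used only with TEER >300 Ω/cm². Compound at 0.5 mM in apical pH 6.0 HBSS, basolateral pH 7.4 HBSS, 37 °C. Basolateral samples taken at 5, 15, 30, 45 and 60 min. Quantified by UPLC-MS/MS; Papp from steady-state flux, area and initial donor concentration. Three repeats.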
On the technique in general: Passage across Caco-2 layers is used to estimate intestinal permeability.

Series [3] can be described thus: Ratio of half-life in pH 7.2 phosphate buffer to half-life in Sprague-Dawley rat intestinal homogenates. It is filed as ADME, tissue-based. The conditions noted are these: tissue homogenate.
Series [4] can be described thus: Ratio of half-life in pH 7.2 phosphate buffer to half-life in Sprague-Dawley rat plasma. Type of series: ADME.
Series [5] can be described thus: Half life in pH 7.2 phosphate buffer at 5 mM by HPLC analysis. It is filed as physicochemical. The gist of the method: as §1
The nature of series [6]: Half life in pH 6.8 simulated intestinal fluid at 5 mM by HPLC analysis. Type of series: ADME. In short, it runs like this:
as §1

A short description of series [7]: Half life in Sprague-Dawley rat liver homogenates at 5 mM by HPLC analysis. It is filed as ADME, tissue-based. The gist of the method: (§2)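 Jejunum and liver homogenates from male SD rats in pH 7.4 PBS, adjusted to 200 µg/mL protein, and rat plasma. Each incubated with compound at 5 mM at 37 °C.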
A short description of series [8]: AUC (0 to t) in Sprague-Dawley rat assessed as JBP485 level at 12 mg/kg equiv of JBP485 administered orally by UPLC-MS/MS analysis. It is filed as ADME, organism-based. The conditions noted are these: in vivo, po. In short, it runs like this: (§3)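 Male SD rats, 200-250 g, fasted 12 h with water, n=6. Oral dose of 12 mg/kg as JBP485 equivalent; dose-effect arms at 12 and 100 mg/kg. JBP485 given iv at 6 mg/kg as the reference. Jugular blood taken at 0.083-10 h. Plasma JBP485 by UPLC-MS/MS. Absolute F = (AUCpo×Div)/(AUCiv×Dpo)×100%, using AUC0-t.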

The nature of series [9]: Half life in Sprague-Dawley rat plasma at 5 mM by HPLC analysis. Type of series: ADME, cell-free. The gist of the method:
as §2

Series [10] in a line: Ratio of half-life in pH 7.2 phosphate buffer to half-life in Sprague-Dawley rat liver homogenates. It is filed as ADME, tissue-based. The conditions noted are these: tissue homogenate.
Series [11] is described as follows: Half life in pH 4.5 acetate buffer at 5 mM by HPLC analysis. It is filed as physicochemical. In short, it runs like this:
as §1

The nature of series [12]: Terminal half-life in Sprague-Dawley rat assessed as JBP485 level at 12 mg/kg equiv of JBP485 administered orally by UPLC-MS/MS analysis. It is filed as ADME, organism-based. Conditions: in vivo, po. The gist of the method: (§4)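 Fasted male SD rats (200–250 g), oral 12 mg/kg (prodrugs calculated as JBP485). Jugular blood 0.083–10 h, centrifuged, plasma JBP485 by UPLC-MS/MS; n=6.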

A short description of series [13]: Cmax in Sprague-Dawley rat assessed as JBP485 level at 12 mg/kg equiv of JBP485 administered orally by UPLC-MS/MS analysis. The conditions noted are these: in vivo, po. The arrangement: dose 12 mg/kg, route oral. Type of series: ADME, organism-based. The gist of the method:
as §3

A short description of series [14]: Tmax in Sprague-Dawley rat assessed as JBP485 level at 12 mg/kg equiv of JBP485 administered orally by UPLC-MS/MS analysis. The conditions noted are these: in vivo, po. It is filed as ADME, organism-based. In short, it runs like this:
as §4

Series [15] can be described thus: Half life in 0.1 M HCl at 5 mM by HPLC analysis. Type of series: physicochemical. The gist of the method:
as §1

A short description of series [16]: Oral bioavailability in Sprague-Dawley rat assessed as JBP485 level at 12 mg/kg equiv of JBP485 by UPLC-MS/MS analysis. Type of series: ADME, organism-based. Conditions: in vivo. The gist of the method:
as §3

A short description of series [17]: Half life in Sprague-Dawley rat intestinal homogenates at 5 mM by HPLC analysis. Type of series: ADME, tissue-based, Intestine. The gist of the method: as §2
The nature of series [18]: Half life in pH 5.8 phosphate buffer at 5 mM by HPLC analysis. It is filed as physicochemical. The gist of the method:
as §1

A short description of series [19]: Half life in pH 1.2 simulated gastric fluid at 5 mM by HPLC analysis. It is filed as ADME. The gist of the method: as §1
Substrate in series [20]: O=C1N[C@@H](CO)C(=O)N2C[C@H](O)C[C@@H]12
The series is described as follows: (§5) Substrate activity at PEPT1 in human Caco2 cells assessed as Km measured after 10 mins by Eadie-Hofstee plot analysis. Type of series: ADME, cell-based. The gist of the method: (§6)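 Caco-2 uptake at 0.2–5 mM compound for 10 min at 37 °C, cells washed ice-cold and lysed, drug quantified by UPLC-MS/MS and normalised to protein. Km from Eadie–Hofstee plot; n=3.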

Substrate in series [21]: [H][C@@]12C[C@@H](O)CN1C(=O)[C@H](COC(=O)[C@@H](N)C(C)C)NC2=O
The description is as §5. It is filed as ADME, cell-based. In short, it runs like this: as §6

Substrate in series [22]: O=C(O)[C@H](CO)NC(=O)[C@@H]1C[C@@H](O)CN1
Described as §5. It is filed as ADME, cell-based. In short, it runs like this: as §6

Some results are limits rather than exact numbers.

By half-life is commonly meant the time needed for the level to fall by half in the phase considered. High values mean slow decline, low ones rapid decline. As usually defined, the Cmax is the highest concentration seen after dosing. One may read the Tmax as the time at which the peak concentration occurs. In the case of `CC(C)[C@H](N)C(=O)O[C@@H]1C[C@H]2C(=O)N[C@@H](CO)C(=O)N2C1`, the half-life at 5000 µM is 11.4 h in series [1]; 11.6 h in series [5]; 11.1 h in [6]; 2.1 h in series [7]; 6.1 h in [9]; above 20 h in series [11]. Besides, the half-life at 5000 µM is above 20 h in [15], 0.9 h in [17], above 20 h in series [18] and above 20 h in series [19]. Also, the Papp result in series [2] is reported as “Permeable”. Besides, the Ratio in [3], in [4] and in [10] was 3 to 35 each time. For the same molecule, the AUCt in [8] came to 139.78 nM/ml.hr. Further, in [12], the “beta t1/2” value is 2.51 h. In addition, the Cmax in series [13] is 98.3 µM. The Tmax in [14] amounted to 0.41 h. The F in [16] was determined as 36%.
Turning to `CC(C)C[C@H](N)C(=O)OC[C@@H]1NC(=O)[C@@H]2C[C@@H](O)CN2C1=O`, the half-life at 5000 µM in series [1] is 2.6 h; in [5], 1.9 h; in series [6], 2.4 h; in series [7] it was 0.16 h; in series [9], 0.32 h; in series [11], above 20 h. Further, the half-life at 5000 µM is above 20 h in [15], below 0.083 h in series [17], 14.7 h in series [18] and above 20 h in [19]. The Ratio in [3], in [4] and in [10] was 3 to 35 throughout. Besides, the AUCt in series [8] amounted to 28.75 nM/ml.hr. Besides, the “beta t1/2” value in series [12] came out at 2.23 h. Besides, in series [13], the Cmax was 8.95 µM. Further, the Tmax in series [14] was found to be 1.3 h. For the same molecule, the F in series [16] is listed as 7.4%.
As for `CCC(C)[C@H](N)C(=O)OC[C@@H]1NC(=O)[C@@H]2C[C@@H](O)CN2C1=O` (some centres not stated), the half-life at 5000 µM is 11.6 h in series [1]; 9.6 h in [5]; 10.9 h in [6]; 4.8 h in series [7]; 4 h in series [9]; above 20 h in series [11]. Also, the half-life at 5000 µM is above 20 h in series [15], 0.8 h in [17], above 20 h in series [18] and above 20 h in [19]. Further, in series [2], the Papp result was “Permeable”. In addition, the Ratio in series [3], in series [4] and in series [10] was 3 to 35 throughout. Also, the AUCt in series [8] stood at 122.65 nM/ml.hr. In series [12], the “beta t1/2” value amounted to 0.9 h. In addition, the Cmax in series [13] was determined as 41.8 µM. In addition, in series [14], the Tmax stood at 0.9 h. The F in series [16] is 31.6%.
With `N[C@@H](Cc1ccccc1)C(=O)OC[C@@H]1NC(=O)[C@@H]2C[C@@H](O)CN2C1=O`, the half-life at 5000 µM in series [1] was 2.6 h; in series [5], 2.3 h; in series [6] it was 2.8 h; in [7] it was 0.16 h; in series [9] it was 0.29 h; in series [11] it was above 20 h. Moreover, the half-life at 5000 µM was above 20 h in series [15], below 0.083 h in [17], 8.2 h in series [18] and above 20 h in series [19]. The Ratio in [3], in [4] and in [10] was 3 to 35 in each case. The AUCt in [8] came to 33.9 nM/ml.hr. The “beta t1/2” value in series [12] stood at 2.38 h. Besides, the Cmax in series [13] worked out at 10.7 µM. The time of peak concentration (Tmax) in series [14] worked out at 1 h. Also, the F in series [16] worked out at 8.7%.

B1: Solute carrier family 15 member 1 (Homo sapiens) (protein)
chain: MGMSKSHSFFGYPLSIFFIVVNEFCERFSYYGMRAILILYFTNFISWDDNLSTAIYHTFVALCYLTPILGALIADSWLGKFKTIVSLSIVYTIGQAVTSVSSINDLTDHNHDGTPDSLPVHVVLSLIGLALIALGTGGIKPCVSAFGGDQFEEGQEKQRNRFFSIFYLAINAGSLLSTIITPMLRVQQCGIHSKQACYPLAFGVPAALMAVALIVFVLGSGMYKKFKPQGNIMGKVAKCIGFAIKNRFRHRSKAFPKREHWLDWAKEKYDERLISQIKMVTRVMFLYIPLPMFWALFDQQGSRWTLQATTMSGKIGALEIQPDQMQTVNAILIVIMVPIFDAVLYPLIAKCGFNFTSLKKMAVGMVLASMAFVVAAIVQVEIDKTLPVFPKGNEVQIKVLNIGNNTMNISLPGEMVTLGPMSQTNAFMTFDVNKLTRINISSPGSPVTAVTDDFKQGQRHTLLVWAPNHYQVVKDGLNQKPEKGENGIRFVNTFNELITITMSGKVYANISSYNASTYQFFPSGIKGFTISSTEIPPQCQPNFNTFYLEFGSAYTYIVQRKNDSCPEVKVFEDISANTVNMALQIPQYFLLTCGEVVFSVTGLEFSYSQAPSNMKSVLQAGWLLTVAVGNIIVLIVAGAGQFSKQWAEYILFAALLLVVCVIFAIMARFYTYINPAEIEAQFDEDEKKNRLEKSNPYFMSGANSQKQM
By Km is commonly meant the substrate concentration at which the rate is half of its maximum. As for B1, the Km in series [20] was determined as 2530 µM; in [21] it was 860 µM; in [22] it was 650 µM.
